Data on two compounds can be found in ChEMBL document CHEMBL4251717, “Bioactive α-Pyrone Derivatives from the Endolichenic Fungus Dothideomycetes sp. EL003334” (J Nat Prod, 2018).

The test system of data set [1] is BV-2. Nature of the data set: Inhibition of iNOS protein expression level in LPS-induced […] BV2 cells preincubated for 3 hrs followed by LPS stimulation measured after 24 hrs by Western blot analysis. It is filed as functional, cell-based. In short, it runs like this:
(§1)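 BV2 cells pretreated 3 h with compound, then LPS (1 μg/mL) for 24 h. Cells lysed in 20 mM Tris-HCl pH 7.4 with protease inhibitors. Protein quantified by Lowry. Equal protein run on 7.5% and 12% SDS-PAGE, transferred to nitrocellulose and probed with anti-iNOS, anti-COX-2 and anti-actin antibodies, ECL detection.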
On the technique in general: Immunoblotting shows a protein as a band on a membrane.

For data set [2], the system named is BV-2. Nature of the data set: Inhibition of COX2 protein expression level in LPS-induced […] BV2 cells preincubated for 3 hrs followed by LPS stimulation measured after 24 hrs by Western blot analysis. It is filed as functional, cell-based. Put shortly: as §1
Data set [3] deals with BV-2. Nature of the data set: Antiinflammatory activity in LPS-induced […] BV2 cells assessed as inhibition of IL-1beta mRNA expression level preincubated for 3 hrs followed by LPS stimulation measured after 6 hrs by qRT-PCR analysis. It is filed as functional, cell-based. In short, it runs like this: (§2)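 BV2 microglia in DMEM with 10% heat-inactivated FBS, penicillin/streptomycin and 2 mM L-glutamine, 37 °C, 5% CO2. Cells incubated with compound for 3 h, then LPS (1 μg/mL) for 6 h. Il1b, Il6 and Tnf mRNA measured by RT-qPCR with GAPDH as endogenous control. Relative expression by comparative Ct (2−ΔΔCt). Mean of three independent experiments.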
(In qPCR the cycle at which signal appears reflects the starting amount.)

Data set [4] relates to BV-2. Nature of the data set: Antiinflammatory activity in LPS-induced […] BV2 cells assessed as inhibition of IL-6 mRNA expression level preincubated for 3 hrs followed by LPS stimulation measured after 6 hrs by qRT-PCR analysis. It is filed as functional, cell-based. In short, it runs like this:
as §2

In data set [5] the test system is BV-2. Nature of the data set: Antiinflammatory activity in […] BV2 cells assessed as inhibition of LPS-induced PGE2 production preincubated for 3 hrs followed by LPS stimulation measured after 24 hrs by ELISA. It is filed as functional, cell-based. Put shortly:
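Pretreatment of BV2 cells with compound for 3 h, then LPS (1 μg/mL) stimulation for 24 h. PGE2 in culture medium measured by ELISA/enzyme immunoassay kit.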
Background: An ELISA detects its analyte on a solid surface through an enzyme-linked reagent.

The test system of data set [6] is BV-2. As to the kind of experiment: Antiinflammatory activity in […] BV2 cells assessed as inhibition of LPS-induced NO production preincubated for 3 hrs followed by LPS stimulation measured after 24 hrs by Griess assay. It is filed as functional, cell-based. Put shortly:
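BV2 cells pretreated with compound for 3 h, then LPS (1 μg/mL) for 24 h. Nitrite in conditioned medium taken as NO indicator. Supernatant mixed 1:1 with Griess reagent (0.1% N-(1-naphthyl)ethylenediamine, 1% sulfanilamide in 5% phosphoric acid), 10 min at room temperature. A540 read. Concentration from a sodium nitrite standard curve made in phenol red-free DMEM. IC50 reported.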

For data set [7], the system named is BV-2. As to the kind of experiment: Cytotoxicity against […] BV2 cells assessed as reduction in cell viability up to 40 uM after 24 hrs by MTT assay. It is filed as cell-based. The conditions noted are these: bv-2, 24 h. In short, it runs like this: (§3)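 BV2 cells (1 × 10^5 cells/well) exposed to compound for 24 h, at concentrations up to 80 μM. MTT added to 0.5 mg/mL final for 3 h. Formazan dissolved in acidic 2-propanol and read at 540 nm. Untreated cells set as 100% viability.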

Data set [8] deals with BV-2. Nature of the data set: Antiinflammatory activity in LPS-induced mouse BV2 cells assessed as inhibition of TNF-alpha mRNA expression level preincubated for 3 hrs followed by LPS stimulation measured after 6 hrs by qRT-PCR analysis.
Data set [9] relates to BV-2. As to the kind of experiment: Cytotoxicity against […] BV2 cells assessed as reduction in cell viability up to 80 uM after 24 hrs by MTT assay. It is filed as cell-based. The conditions noted are these: bv-2, 24 h. Put shortly: as §3

Each structure is given as a SMILES string. Active and inactive are the calls of the source. The rule behind the calls is not given here.

Broadly, the IC50 is the concentration that gives 50% inhibition. As for `CCCCCCCC[C@H](O)c1cc(OC)c(CO)c(=O)o1`, the inhibition result in the data set on BV-2 [1], in the data set on BV-2 [2], in the data set with BV-2 [3], in the data set with BV-2 [4], in the data set on BV-2 [5] and in the data set with BV-2 [8] was “Dose-dependent effect” in each case. Besides, in the data set on BV-2 [6] (Mus musculus), the IC50 came out at 15 µM. The values for the Activity result in the data set on BV-2 [7] and in the data set on BV-2 [9] were “Non-Toxic” and “Toxic”, respectively.
Consider `COc1cc([C@@H](O)CCCCCC[C@@H](C)O)oc(=O)c1CO`, for which, in the data set on BV-2 [6], the inhibition entry was “inactive”.
